The values below come from PubChem BioAssay.

Calls of active or inactive are those of the source.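 How the source made its calls, unless noted: active means viability loss from added drug above about 55%, and viability with drug at most 40%, in both replicates (limit read from the data, passing the limit was not always enough); inconclusive means both conditions met in only one replicate; inactive means neither replicate meets both conditions.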

A short description of test [1]: Her2 expression decrease, cell viability multiplex – SKBR3 breast tumor cells, AlphaScreen, ATP viability, primary screen (AID 461;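 active means Her2 level under about 52% in both replicate screens, with viability over 70% of control, limit read from the data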;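 on Her2 level: lower value means less Her2 protein in the cells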;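 on viability: percent of carrier control wells set as 100% viability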). The note with it: SKBR3 Her2 protein level, 18-24 h, measured here: SKBR3 viability, ATP luminescence, at 10 µM. On the technique in general: Alpha assays give light when donor and acceptor beads are brought close together.
The target in test [2] is Receptor tyrosine-protein kinase erbB-2 (Homo sapiens) (UniProt P04626). The description is as above. The note with it: 18-24 h, at 10 µM, stronger effect = lower value.
Test [3] in a line: reduced viability of SK-BR-3 breast cancer cells – cell-based, 24 h, human, pilot screen (AID 572;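 active means viability at or below 10% of carrier control in both of two separate runs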;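 further: compound exposure lasted between 18 and 24 h rather than exactly 24 h; 100% = carrier-treated control wells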). The note with it: SK-BR-3 viability, CellTiter-Glo luminescence, at 10 µM, stronger effect = lower value. On the technique in general: In ATP-based viability assays light output follows the ATP content of the culture.
Test [4] can be described thus: HUVEC growth inhibition – cell-based, human, primary screen (AID 575;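 active means viability at or below 30% in both replicate assays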;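 further: 100% = median of untreated cell wells with 0.1% DMSO on each plate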). The note with it: HUVEC proliferation, CellTiter-Glo luminescence, 72 h; at 10 µM; stronger effect = lower value. The procedure, abridged: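 System: primary human umbilical vein endothelial cells; Quantity: 1250 endothelial cells in each well; Buffer or medium: supplemented EBM, 2% fetal bovine serum; Doses: one dose, 10 µM final, 0.1% DMSO; Incubation: 72 h compound incubation; Technique: ATP-based CellTiter-Glo luminescent read; Evaluation: percent of median DMSO-control luminescence; Controls: vehicle and MePR control wells.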

Test [5] can be described thus: H69AR cell proliferation blockers – human, duplicate replicates, primary screen (AID 580;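 active means viability at or under a set limit in both replicates, limit being median viability minus 3 SD, cut at about 48% in these data, passing the limit was not always enough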;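 further: 100% = mean luminescence of untreated wells and 0% = no signal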). The settings on record: H69AR lung tumor cells viability, ATP luminescence, 72 h; at 10 µM; stronger effect = lower value.
Test [6] in a line: MRP1 drug-resistance reversers in H69AR cells – cell-based, doxorubicin co-treatment, pilot screen (AID 601). The settings on record: CellTiter-Glo, 72 h, at 10 µM; for differential viability (reversal): stronger effect = higher value.
The nature of test [7]: yeast transport mutant growth inhibition pilot in 384-well plates, post-Golgi transport modulator project (AID 636; in the data active means inhibition above about 31%). The settings on record: absorbance 615 nm, about 18 h, stronger effect = higher value.
The nature of test [8]: growth suppression of yeast trafficking mutant, preliminary HTS, modulators of trafficking downstream of Golgi apparatus project, 1536-format plate, OD 615 nm (AID 637; in the data active means inhibition above about 30%). The note with it: yeast transport mutant growth, absorbance 615 nm, 18 h; stronger effect = higher value.
Setting [9] is: H69AR cells + 2 uM doxorubicin, measured here: viability with 2 uM doxorubicin, stronger effect = lower value.
Where [10] appears, read: H69AR cells, compound alone cytotoxicity.

Chain of Receptor tyrosine-protein kinase erbB-2 (Homo sapiens) (P04626 whole entry, looked up): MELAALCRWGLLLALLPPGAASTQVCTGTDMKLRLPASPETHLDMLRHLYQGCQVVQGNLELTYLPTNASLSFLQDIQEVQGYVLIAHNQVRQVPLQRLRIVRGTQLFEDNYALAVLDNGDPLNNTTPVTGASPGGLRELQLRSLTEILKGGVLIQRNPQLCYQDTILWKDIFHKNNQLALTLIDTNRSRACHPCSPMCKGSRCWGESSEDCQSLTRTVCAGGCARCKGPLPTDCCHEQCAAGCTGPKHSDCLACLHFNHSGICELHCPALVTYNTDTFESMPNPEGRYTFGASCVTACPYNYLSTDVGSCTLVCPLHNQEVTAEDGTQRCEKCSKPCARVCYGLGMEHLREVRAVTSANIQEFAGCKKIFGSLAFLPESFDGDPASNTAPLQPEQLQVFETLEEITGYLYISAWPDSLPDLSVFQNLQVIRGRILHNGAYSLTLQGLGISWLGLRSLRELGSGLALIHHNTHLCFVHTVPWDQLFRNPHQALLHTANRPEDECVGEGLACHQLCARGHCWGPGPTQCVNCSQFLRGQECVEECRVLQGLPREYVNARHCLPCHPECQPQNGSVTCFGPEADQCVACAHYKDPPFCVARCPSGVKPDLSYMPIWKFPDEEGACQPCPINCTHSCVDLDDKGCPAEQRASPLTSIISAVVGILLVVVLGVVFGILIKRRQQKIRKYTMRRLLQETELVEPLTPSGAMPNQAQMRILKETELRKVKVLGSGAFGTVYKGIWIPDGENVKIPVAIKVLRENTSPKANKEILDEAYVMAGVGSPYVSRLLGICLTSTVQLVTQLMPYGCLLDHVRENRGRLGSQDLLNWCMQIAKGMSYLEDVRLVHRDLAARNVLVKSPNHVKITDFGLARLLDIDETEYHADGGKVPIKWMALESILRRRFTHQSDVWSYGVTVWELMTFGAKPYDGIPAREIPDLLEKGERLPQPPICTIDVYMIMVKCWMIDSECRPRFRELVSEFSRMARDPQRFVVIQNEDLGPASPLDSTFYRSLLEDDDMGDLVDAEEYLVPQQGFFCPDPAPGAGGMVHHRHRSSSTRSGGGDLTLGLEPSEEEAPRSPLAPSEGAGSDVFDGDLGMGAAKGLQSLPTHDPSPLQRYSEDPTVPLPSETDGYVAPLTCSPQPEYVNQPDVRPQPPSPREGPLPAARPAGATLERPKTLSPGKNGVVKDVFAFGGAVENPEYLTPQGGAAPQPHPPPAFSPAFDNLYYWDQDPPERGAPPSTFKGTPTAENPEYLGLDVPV

The viability is a read-out of living cells in per cent, often relative to untreated cells. Broadly, the inhibition is the relative decrease from the control value, in per cent. On to `COc1ccc(C(C(C(=O)c2cccs2)N2CCOCC2)N2CCOCC2)cc1OC` (stereo not given), for which the viability was 102% in test [1]; 102% (inactive) in test [3]; 84.3% (inactive) in test [4]; 102% (inactive) in test [5]; 96.6% in test [6] (setting [9]); 102% in test [6] (setting [10]). In addition, in test [2], the Her2 level is 112% (inactive). In addition, the differential viability (reversal) in test [6] (H69AR cells + 2 uM doxorubicin) is 4.94% (inactive). The inhibition in test [7] was -1.97% (inactive); in test [8] it was 0% (inactive).
On to `COc1ccc(-c2nnc(SCC(=O)Nc3cc(C)on3)n2C)cc1OC`, for which the viability in test [1] was 101%; in test [3], 101% (inactive); in test [4], 108% (inactive); in test [5], 105% (inactive); in test [6] (setting [9]) it was 92.6%; in test [6] (setting [10]) it was 105%. The Her2 level in test [2] was 90% (inactive). In addition, the differential viability (reversal) in test [6] (H69AR cells + 2 uM doxorubicin) is 11.9% (inactive). Besides, the inhibition was -6.22% (inactive) in test [7] and 4.59% (inactive) in test [8].
Turning to `CC(C)C(C(=O)Nc1ccc2c(c1)OCO2)N1C(=O)c2ccccc2C1=O` (stereo not given), the viability in test [1] is 122%; in test [3], 122% (inactive); in test [4] it was 94.3% (inactive); in test [5], 96.1% (inactive); in test [6] (setting [9]), 94.1%; in test [6] (setting [10]) it was 96.1%. For the same compound, in test [2], the Her2 level was 92% (inactive). In test [6] (H69AR cells + 2 uM doxorubicin), the differential viability (reversal) is 2.06% (inactive). For the same compound, the inhibition in test [7] was -4.03% (inactive); in test [8], 1.15% (inactive).
Consider `CC(=O)Nc1ccc(-c2nn[nH]n2)cc1Cl`, for which the viability in test [1] is 87%; in test [3], 87% (inactive); in test [4] it was 104% (inactive); in test [5], 104% (inactive); in test [6] (setting [9]) it was 95.6%; in test [6] (setting [10]), 104%. Also, in test [2], the Her2 level is 89% (inactive). Besides, in test [6] (H69AR cells + 2 uM doxorubicin), the differential viability (reversal) is 8.39% (inactive). Further, the inhibition in test [7] was -1.6% (inactive); in test [8], -2.9% (inactive).
With `Cc1cc(C)cc(NC(=O)c2nnn(Cc3cc(C)ccc3C)c2N)c1`, the viability was 111% in test [1]; 111% (inactive) in test [3]; 71.3% (inactive) in test [4]; 88.1% (inactive) in test [5]; 90.9% in test [6] (setting [9]); 88.1% in test [6] (setting [10]). In test [2], the Her2 level was 92% (inactive). Also, in test [6] (H69AR cells + 2 uM doxorubicin), the differential viability (reversal) is -2.83% (inactive). The results for the inhibition in test [7] and in test [8] were -0.8% (inactive) and -1.33% (inactive), respectively.
On to `O=C1c2ccccc2-c2nc3ncnn3c(-c3ccccc3)c21`, for which the viability in test [1] was 93.5%; in test [3], 93.5% (inactive); in test [4], 103% (inactive); in test [5], 102% (inactive); in test [6] (setting [9]), 93.2%; in test [6] (setting [10]), 102%. Also, the Her2 level in test [2] was 105% (inactive). Further, the differential viability (reversal) in test [6] (H69AR cells + 2 uM doxorubicin) is 8.68% (inactive). Moreover, the inhibition in test [7] was 1.97% (inactive); in test [8] it was -3.45% (inactive).
With `COc1ccc(Cl)cc1NC(=O)COc1cccc(-n2cnnn2)c1`, the viability is 110% in test [1]; 110% (inactive) in test [3]; 98.5% (inactive) in test [4]; 86.4% (inactive) in test [5]; 81.5% in test [6] (setting [9]); 86.4% in test [6] (setting [10]). Besides, the Her2 level in test [2] is 80% (inactive). Further, the differential viability (reversal) in test [6] (H69AR cells + 2 uM doxorubicin) is 4.85% (inactive). In addition, the inhibition in test [7] was -5.87% (inactive); in test [8], 1.61% (inactive).
As for `CC1=C(C(=O)OC(C)C)C(C2CC=CCC2)NC(=O)N1` (stereo not given), the viability in test [1] is 95.5%; in test [3], 95.5% (inactive); in test [4], 98.5% (inactive); in test [5] it was 87.3% (inactive); in test [6] (setting [9]), 88.7%; in test [6] (setting [10]), 87.3%. For the same compound, the Her2 level in test [2] was 113% (inactive). Moreover, in test [6] (H69AR cells + 2 uM doxorubicin), the differential viability (reversal) is -1.42% (inactive). The inhibition is 0.77% (inactive) in test [7] and -10.7% (inactive) in test [8].
As to `O=C(COn1nnc2ccc(C(F)(F)F)cc21)Nc1nnc(-c2ccccc2)o1`, the viability was 87% in test [1]; 87% (inactive) in test [3]; 68.2% (inactive) in test [4]; 97.8% (inactive) in test [5]; 82.3% in test [6] (setting [9]); 97.8% in test [6] (setting [10]). Moreover, the Her2 level in test [2] is 92.5% (inactive). In test [6] (H69AR cells + 2 uM doxorubicin), the differential viability (reversal) was 15.5% (inactive). The inhibition in test [7] is -7.76% (inactive); in test [8], -3.27% (inactive).
`CCC(C)OC(=O)c1[nH]c2c(c1C)C(=O)CC(c1ccc(N(C)C)cc1)C2` (stereo not given): the viability in test [1] was 88.5%; in test [3], 88.5% (inactive); in test [4], 57.9% (inactive); in test [5], 27.6% (active); in test [6] (setting [9]) it was 75.3%; in test [6] (setting [10]), 27.6%. Besides, the Her2 level in test [2] is 73% (inactive). Besides, in test [6] (H69AR cells + 2 uM doxorubicin), the differential viability (reversal) was -47.7% (inactive). The inhibition was -2.93% (inactive) in test [7] and 24.8% (inactive) in test [8].
With `COc1ccccc1C1C(C#N)=C(N)Oc2cc(C)n(Cc3ccccn3)c(=O)c21` (stereo not given), the viability was 108% in test [1]; 108% (inactive) in test [3]; 93.9% (inactive) in test [4]; 90.2% (inactive) in test [5]; 92.6% in test [6] (setting [9]); 90.2% in test [6] (setting [10]). Also, the Her2 level in test [2] is 133% (inactive). The differential viability (reversal) in test [6] (H69AR cells + 2 uM doxorubicin) is -2.41% (inactive). Moreover, the values for the inhibition in test [7] and in test [8] were -0.66% (inactive) and -6.94% (inactive), respectively.
For the compound `COc1ccc(CCNC(=O)CN(c2ccccc2OC)S(C)(=O)=O)cc1`, the viability in test [1] is 112%; in test [3], 112% (inactive); in test [4], 93.5% (inactive); in test [5] it was 99.9% (inactive); in test [6] (setting [9]) it was 84.3%; in test [6] (setting [10]) it was 99.9%. In test [2], the Her2 level was 99.5% (inactive). Also, in test [6] (H69AR cells + 2 uM doxorubicin), the differential viability (reversal) was 15.6% (inactive). For the same compound, the values for the inhibition in test [7] and in test [8] were -2.08% (inactive) and -1.48% (inactive), respectively.
As to `COc1ccc(N(CC(=O)N2CCCCC2)S(=O)(=O)c2ccccc2)c(OC)c1`, the viability is 91% in test [1]; 91% (inactive) in test [3]; 91.9% (inactive) in test [4]; 86.5% (inactive) in test [5]; 89.1% in test [6] (setting [9]); 86.5% in test [6] (setting [10]). Moreover, the Her2 level in test [2] is 94.5% (inactive). Further, in test [6] (H69AR cells + 2 uM doxorubicin), the differential viability (reversal) was -2.6% (inactive). In addition, the inhibition in test [7] was -1.03% (inactive); in test [8], -3.83% (inactive).
Turning to `CCOC(=O)C1=C(C)NC(=O)C(C#N)C1c1ccco1` (stereo not given), the viability in test [1] was 104%; in test [3], 104% (inactive); in test [4], 92.6% (inactive); in test [5] it was 90% (inactive); in test [6] (setting [9]), 90.6%; in test [6] (setting [10]), 90%. Moreover, the Her2 level in test [2] was 85% (inactive). Besides, in test [6] (H69AR cells + 2 uM doxorubicin), the differential viability (reversal) is -0.555% (inactive). Besides, the inhibition in test [7] was -4.8% (inactive); in test [8], -1.31% (inactive).
